Screens: PubChem BioAssay, several laboratories
This is a sample that favours compounds with a hit; in the whole collection about 0.97% have one here.
UCH37 inh: blocks the human deubiquitinase UCH37. 330,000 compounds, 0.33% hits. purified proteasome/UCH37, Ub-AMC cleavage fluorescence. inhibition, % (concentration not given with the values);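 active = mean inhibition over replicate wells above about 20%, limit read from the data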
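Material: human UCH37 enzyme supplied as purified proteasome complex. Measure: % inhibition of Ub-AMC cleavage fluorescence. Medium: pH 7.4 Tris-HCl (50 mM) with ovalbumin, ATP-MgCl2, DTT. Times: 30 min preincubation with enzyme, 25 min cleavage at room temperature. Detection: AMC fluorescence intensity at 355/460 nm.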
JMJD2C inh: human JMJD2C demethylase inhibition | 330,000 compounds, 0.069% hits | GST-JMJD2C(1-420) H3K9me3 demethylation, DELFIA europium | Q9H3R0 | inhibition, % at 2.35 µM | AID 2099;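 active = more than half of a compound's replicate wells show inhibition beyond 50%, single wells judged on their own value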;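 note: signal counts dimethyl H3K9 product captured on neutravidin plate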
Target sequence (Q9H3R0 1-420 limits assumed): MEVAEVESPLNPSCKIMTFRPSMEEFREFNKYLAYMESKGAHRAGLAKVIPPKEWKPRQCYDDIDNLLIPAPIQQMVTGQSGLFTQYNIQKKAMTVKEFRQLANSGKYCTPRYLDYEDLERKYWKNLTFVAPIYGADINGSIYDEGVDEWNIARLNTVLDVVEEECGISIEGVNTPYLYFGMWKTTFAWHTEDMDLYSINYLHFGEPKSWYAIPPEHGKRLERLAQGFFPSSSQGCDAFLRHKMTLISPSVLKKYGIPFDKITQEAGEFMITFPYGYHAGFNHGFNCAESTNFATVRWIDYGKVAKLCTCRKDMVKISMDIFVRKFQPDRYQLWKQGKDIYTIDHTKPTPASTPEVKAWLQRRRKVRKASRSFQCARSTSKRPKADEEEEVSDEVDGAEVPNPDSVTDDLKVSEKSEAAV
APOBEC3A inh: blocks human APOBEC3A ssDNA deamination. inhibition, % at 20 µM. recombinant A3A, FAM/TAMRA ssDNA deamination fluorescence. 330,000 compounds, 0.41% hits. AID 493011. P31941;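 active = at least 40% inhibition at 20 µM here, with at most 30% in a related deaminase screen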
A3G deaminase: inhibitors of human APOBEC3G DNA deaminase; recombinant A3G, ssDNA deamination FAM/TAMRA fluorescence; 330,000 compounds, 0.28% hits; AID 493012; inhibition, % at 20 µM; Q9HC16;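 active = inhibition of at least 40% at 20 µM, with no more than 30% in the related APOBEC3A deaminase screen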
APOBEC3A confirm: APOBEC3A (human) deaminase inhibition, confirmed | recombinant A3A, ssDNA deaminase UDG fluorescence assay | AID 493151 | 1,400 compounds, 63% hits | shares compounds with APOBEC3A inh | inhibition, % at 20 µM;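 active = inhibition reaching a set limit, 80% of the first screen's cutoff, at 20 µM in any replicate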
UDG ctr A3A: counter-screen for APOBEC3A inhibitors: UDG; shares compounds with APOBEC3A inh; UDG counterscreen, FAM/TAMRA uracil oligo fluorescence; inhibition, % at 20 µM; 1,000 tested, under 10 active; call rule not given here
Hits are given with their value; 0 = inactive; - = not tested or not shown.

SMILES	UCH37 inh	JMJD2C inh	APOBEC3A inh	A3G deaminase	APOBEC3A confirm	UDG ctr A3A
CS(=O)(=O)c1ccc(-c2nnn(CC(N)=O)n2)cc1	0	0	50.4	0	0	-
CCOC(=O)c1ccc2c(c1)N(CC)C(=O)c1ccccc1S2	0	0	51.7	0	72.4	0
Cn1cccc1C=Nn1c(-c2ccco2)n[nH]c1=S	0	-	-	-	-	-
Clc1ccc(CONC=Nc2ncnc3sccc23)c(Cl)c1	0	-	-	-	-	-
COc1cccc(OCCn2cc(C(C)=O)c3ccccc32)c1	0	0	47.7	0	0	-
NC(=O)C[n+]1cccc(C(=O)Nc2ccccc2)c1	0	0	76.2	0	77.5	0
CS(=O)(=O)c1nc(-c2ccc(Br)cc2)n[nH]1	0	0	41	0	0	0
ON=C(c1ccc2c(c1)OCCO2)C1CCCCC1	0	-	-	-	-	-
O=c1[nH]c(C2C3CC4CC(C3)CC2C4)nc2ccccc12 (stereo not given)	0	0	49	0	0	0
CC1(C)CN=c2sc(=Cc3ccc(Cl)cc3)c(=O)n2C1	0	-	-	-	-	-
COc1ccccc1NC(C)=[N+](C)CCNS(=O)(=O)c1ccc(Cl)cc1	0	0	56	0	79	0
CCCOc1cccc(C2C(C(=O)c3cc4ccccc4o3)=C(O)C(=O)N2c2cc(C)on2)c1 (stereo not given)	0	0	57.4	0	0	0
Cc1cc(O)c(CN(C)C)c2c1C(=O)/C(=C/c1ccco1)O2	0	0	48	0	15	0
C[C@]12CCC3C(CC[C@H]4CC(O)CC[C@]34C)C1CCC2=NNC(=O)c1ccncc1 (stereo not given in full)	0	-	-	-	-	-
O=C(Nc1ccccc1C(=O)O)c1cncc(Br)c1	0	0	58	0	0	-
CCCCn1c(N)c(N(CC)C(=O)c2ccc(N3CCCC3=O)cc2)c(=O)[nH]c1=O	0	-	0	0	-	-
COC(=O)C1=C(C)N(Cc2ccccc2)C(=NCc2cccc(C(F)(F)F)c2)N[C@H]1c1cccc(F)c1	0	0	0	0	-	-
Cc1onc(-c2ccccc2Cl)c1C(=O)Nc1ccccc1	0	0	0	0	-	-
CC(=NNC(=O)C1(C)CC1(Br)Br)c1cccc(NC(=O)c2ccc(C)o2)c1 (stereo not given)	0	-	-	-	-	-
COc1ccccc1/C=C/C(=O)NCC(=O)NN=Cc1ccc2c(c1)OCO2	0	-	-	-	-	-
C(=NN(c1ccccc1)c1ccccc1)c1ccc(N2CCOCC2)s1	0	-	-	-	-	-
O=c1c2cnn(-c3ccccc3)c2nnn1N=Cc1cccnc1	0	-	-	-	-	-
O=c1cccc2n1Cc1cc3ccccc3nc1-2	0	0	49	0	0	-
C=CCNC(=O)c1ccccc1NC(=O)c1ccccc1N(C)S(C)(=O)=O	0	0	44	0	0	-
Cc1ccc2nc(NC(=O)C3CCN(S(=O)(=O)c4cc([N+](=O)[O-])ccc4Cl)CC3)sc2c1	0	0	42	0	0	-
SMILES	UCH37 inh	JMJD2C inh	APOBEC3A inh	A3G deaminase	APOBEC3A confirm	UDG ctr A3A
NS(=O)(=O)c1ccc(CCNC(=O)CCS(=O)(=O)c2ccc(Br)cc2)cc1	0	0	46	0	40	-
COc1ccc(NC(=S)NCCCN2CCCC2)cc1	0	0	41	0	0	0
Cc1ccc(C=Nn2c(-c3ccccc3)n[nH]c2=S)cc1	0	-	-	-	-	-
Cc1ccc(NC2=CC(=NS(=O)(=O)c3cccs3)c3ccccc3C2=O)cc1C	0	-	-	-	-	-
CCC1(c2ccccc2)NC(=O)N(CC(=O)Nc2cc(Cl)ccc2N2CCOCC2)C1=O (stereo not given)	0	0	47.0	0	0	-
COc1ccc(C(CC2OC(=O)c3ccccc32)=NNC(N)=O)cc1 (stereo not given)	0	-	-	-	-	-
O=c1c2ccccc2sn1-c1cc(S(=O)(=O)N2CCOCC2)ccc1N1CCCC1	0	0	0	0	-	-
O=C(Nc1ccc(NC(=O)c2ccc(Cl)cc2Cl)cc1)c1cccs1	0	0	54	0	41	0
O=C(NCc1ccc2c(c1)OCO2)C1CCCN1S(=O)(=O)c1ccc(F)cc1 (stereo not given)	0	0	55	0	0	0
CC(=O)C(Sc1nc(N(C)C)nc(N(C)C)n1)C(=O)Nc1ccccc1 (stereo not given)	0	0	0	0	-	-
CCCCn1c(N)c(N(CC)C(=O)c2ccc(C)cc2)c(=O)[nH]c1=O	0	0	0	0	-	-
COc1ccc(OC)c(N(CC(=O)Nc2ccc3c(c2)OCO3)S(=O)(=O)c2ccccc2)c1	0	0	0	0	-	-
O=C(/C=C/c1ccco1)Nc1scc(-c2ccccc2)c1C(=O)O	0	0	59	0	69	0
C/C(C=Nn1c(-c2ccco2)n[nH]c1=S)=C/c1ccccc1	0	-	-	-	-	-
